Assay results of several laboratories.
Protocols differ between the studies behind these lines.
Target: Mitogen-activated protein kinase kinase kinase 2 (MAP3K2, Homo sapiens, UniProt Q9Y2U5)
Residues used in one study (Q9Y2U5 1-619): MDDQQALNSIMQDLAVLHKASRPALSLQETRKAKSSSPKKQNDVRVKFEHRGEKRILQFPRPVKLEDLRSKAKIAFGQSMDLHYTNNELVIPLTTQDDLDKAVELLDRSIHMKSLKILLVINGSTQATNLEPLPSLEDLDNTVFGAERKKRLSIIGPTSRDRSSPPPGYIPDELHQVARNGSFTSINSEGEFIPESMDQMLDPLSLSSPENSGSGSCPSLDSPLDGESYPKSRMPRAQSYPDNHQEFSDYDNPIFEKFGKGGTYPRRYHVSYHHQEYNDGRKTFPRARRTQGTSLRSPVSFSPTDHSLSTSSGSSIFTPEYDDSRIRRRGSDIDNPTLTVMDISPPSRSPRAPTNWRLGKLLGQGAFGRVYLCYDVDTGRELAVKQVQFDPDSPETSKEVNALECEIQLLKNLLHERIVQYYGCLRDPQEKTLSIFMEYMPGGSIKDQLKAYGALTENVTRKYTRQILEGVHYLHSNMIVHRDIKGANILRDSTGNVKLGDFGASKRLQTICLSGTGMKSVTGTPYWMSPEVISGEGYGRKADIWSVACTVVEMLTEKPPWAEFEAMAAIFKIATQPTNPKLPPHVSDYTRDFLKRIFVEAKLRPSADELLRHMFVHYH

SMILES	observed	mode	method	tested at	endpoint	value
Cn1cc(-c2cccc(N3CCc4c(sc5c4CC(C)(C)C5)C3=O)c2CO)cc(Nc2ccncn2)c1=O	enzyme activity	inhibitor		1 µM	inhibition	-2%
COCc1c(-c2cc3cc(C)cc(OC)c3s2)c2c(N)ncnn2c1CN1CCNC(=O)C1	cell-free assay		competition with immobilised ligand	1 µM	inhibition	98.8%
O=c1[nH]c2ccccc2n1C1CCN(Cc2ccc(-c3[nH]c4cc5ncnc5cc4nc3-c3ccccc3)cc2)CC1	cell-free assay			0.5 µM	remaining signal	92.4%
Cc1nn(C)cc1-c1nc2c(N3CCN(Cc4ccc(Cl)cc4)CC3)c(Cl)cnc2[nH]1	binding		competition with immobilised ligand	1 µM	remaining binding	77%
CC(C)(C)c1cc(C=C(C#N)C#N)cc(Br)c1O	enzyme activity	inhibitor		0.5 µM	remaining activity	93.7%
N#CC1(c2ccccn2)CCN(Cc2cc(C(=O)O)c(=O)n3ccccc23)CC1	cell-free assay		competition with immobilised ligand	1 µM	remaining binding	76%
Cn1cc(-c2cc(F)cc(N3CCn4c(cc5c4CCCC5)C3=O)c2CO)cc(Nc2ccc(N3CCN(C4COC4)CC3)cn2)c1=O	enzyme activity	inhibitor		0.1 µM	inhibition	-1%
COc1cc(Nc2ncc(F)c(Nc3ccc4c(n3)NC(=O)C(C)(C)O4)n2)cc(OC)c1OC	binding		competition with immobilised ligand	10 µM	inhibition	99%
Cn1cncc1[C@](O)(COc1ccc(C#N)cc1-c1ccc(OC(F)(F)F)cc1)c1ccc(C#N)cc1	cell-free assay		competition with immobilised ligand	1 µM	remaining binding	77%
Nc1ncc(-c2nc(N3CCOCC3)nc(N3CCOCC3)n2)c(C(F)F)n1	binding		competition with immobilised ligand	10 µM	remaining binding	71%
COc1ncccc1-c1cnn2ccc(N3CCN(C(=O)OC(C)C)CC3)nc12	binding		competition with immobilised ligand	1 µM	remaining binding	100%
